Experimental data: ChEMBL document CHEMBL1137700, “New transition metal ion complexes with benzimidazole-5-carboxylic acid hydrazides with antitumor activity” (Eur J Med Chem, 2009)

What was measured:
[1] = test system: A549; test: Cytotoxicity against human A549 cells after 72 hrs by Alamar Blue assay; format: functional, cell-based; details: A549, 72 h
In short: (§1)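 Cells seeded and grown at 37 °C under 5% CO2 for 24 h, then compounds in DMSO added in duplicate wells. Exposure 72 h at 37 °C, then media replaced with fresh media plus AlamarBlue and fluorescence read. Growth was computed from mean fluorescence at time zero, after 72 h with test substance, and after 72 h with vehicle control. IC50 derived.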

[2] = test system: MCF7; test: Cytotoxicity against human MCF7 cells after 72 hrs by Alamar Blue assay; format: functional, cell-based; details: MCF7, 72 h; in short: as §1

**Q.** `CCOC(=O)c1ccc2[nH]c(C)nc2c1` was tested. Which IC50 [1] did it give?
**A.** > 100 µM

**Q.** And the IC50 [2]?
**A.** 62 µM

**Q.** For `CC(C)=NNC(=O)c1cc2nc(C)[nH]c2cc1[N+](=O)[O-]`, which IC50 [1] is on record?
**A.** > 100 µM

**Q.** What about the IC50 [2] of the same compound?
**A.** > 100 µM

**Q.** With `CCOC(=O)c1cc2nc(C)[nH]c2cc1[N+](=O)[O-]` as the compound, how does the IC50 [1] read?
**A.** > 100 µM

**Q.** What about the IC50 [2] of the same compound?
**A.** > 100 µM

**Q.** How did the IC50 [1] turn out when `Cc1nc2cc(C(=O)O)ccc2[nH]1` was run?
**A.** > 100 µM

**Q.** What about the IC50 [2] of the same compound?
**A.** > 100 µM

**Q.** How did the IC50 [1] turn out when `CC(C)=NNC(=O)c1ccc2[nH]c(C)nc2c1` was run?
**A.** > 100 µM

**Q.** And the IC50 [2]?
**A.** > 100 µM

**Q.** Which IC50 [1] does the source give for `Cc1ccc(/C=N\NC(=O)c2cc3nc(C)[nH]c3cc2[N+](=O)[O-])cc1` here?
**A.** 73 µM

**Q.** And the IC50 [2]?
**A.** 3 µM

**Q.** For `Cc1nc2cc(C(=O)NN)c([N+](=O)[O-])cc2[nH]1`, which IC50 [1] is on record?
**A.** > 100 µM

**Q.** What about the IC50 [2] of the same compound?
**A.** > 100 µM

**Q.** For `Cc1nc2cc(C(=O)N/N=C\c3ccccn3)c([N+](=O)[O-])cc2[nH]1`, which IC50 [1] is on record?
**A.** > 100 µM

**Q.** What about the IC50 [2] of the same compound?
**A.** > 100 µM

**Q.** With `CO[C@@]12[C@H](COC(N)=O)C3=C(C(=O)C(C)=C(N)C3=O)N1C[C@@H]1N[C@@H]12` [MITOMYCIN] as the compound, how does the IC50 [1] read?
**A.** 0.4 µM

**Q.** What about the IC50 [2] of the same compound?
**A.** 0.2 µM

**Q.** For `Cc1nc2cc(C(=O)N/N=C\c3c[nH]c4ccccc34)c([N+](=O)[O-])cc2[nH]1`, which IC50 [1] is on record?
**A.** > 100 µM

**Q.** What about the IC50 [2] of the same compound?
**A.** > 100 µM

**Q.** Which results are given for `Cc1nc2cc(C(=O)N/N=C\c3ccc(C)o3)c([N+](=O)[O-])cc2[nH]1`?
**A.** IC50 [1]: > 100 µM; IC50 [2]: > 100 µM

**Q.** How did the IC50 [1] turn out when `CCN1CCN(C(=O)N[C@@H](C(=O)N[C@@H]2C(=O)N3C(C(=O)O)=C(CSc4nnnn4C)CS[C@H]23)c2ccc(O)cc2)C(=O)C1=O` [CEFOPERAZONE] was run?
**A.** > 100 µM

**Q.** What about the IC50 [2] of the same compound?
**A.** > 100 µM

**Q.** Which IC50 [1] does the source give for `Cc1nc2cc(C(=O)N/N=C\c3ccco3)c([N+](=O)[O-])cc2[nH]1` here?
**A.** > 100 µM

**Q.** And the IC50 [2]?
**A.** 81 µM

**Q.** For `COC(=O)c1cccc2oc(-c3cccc4oc(-c5ccccc5O)nc34)nc12`, which IC50 [1] is on record?
**A.** 2 µM

**Q.** What about the IC50 [2] of the same compound?
**A.** 1.4 µM
